In ChEMBL document CHEMBL3244368, “[3-(1,4-Cyclohexadienyl)-L-alanine,8-lysine]vasopressin: synthesis and some pharmacological properties” (J Med Chem, 1979):
Starred links: 1 amine or outer side, 2 acyl side, 3 side chain; linkers in the order of their positions; H or OH if unused. Positions of bridges follow the written chain, without caps; N, C: chain ends. Non-standard residues stand in square brackets, D forms with d. Residues, ends and D or L forms follow the SMILES beside them. X1 = O=C([C@H](CC1=CCC=CC1)N[*:1])[*:2]; 2Thi = N[C@@H](Cc1cccs1)C(=O)O

Columns and labels:
[1] = Oxytocic activity in isolated rat uterus strips in Mg2+-free van Dyke-Hastings solution
Rattus norvegicus [2] = experiment: Antidiuretic activity in iv dosed water loaded rat; type: functional, Urine
In short: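 Water-loaded rats under ethanol anesthesia, peptide given intravenously. Potency referenced to the USP Posterior Pituitary Reference Standard.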

Rattus norvegicus [3] = species: Rattus norvegicus; experiment: Vasopressor activity in phenoxybenzamine-treated rat; type: functional
In short: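 Phenoxybenzamine-treated rats under urethane anesthesia. Potency referenced to the USP Posterior Pituitary Reference Standard.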

Gallus gallus = species: Gallus gallus; experiment: Vasodepressor activity in chicken; type: functional
[4] = Stability of the compound in 0.2 M potassium phosphate buffer at […] assessed as hydrolysis by measuring Tyr level in presence of alpha-amylase preparation and cyclohexadiene; type: ADME
In short: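 Aspergillus oryzae α-amylase preparation, 1 mg per 0.9 µmol peptide, in potassium phosphate buffer pH 7, with 1,4-cyclohexadiene (10 µL) and toluene, under N2, 37 °C, 17 h. Adjusted to pH 2.2 for amino acid analysis. Phe from a control of constituent amino acids plus enzyme subtracted to give Phe in residue 3.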

[5] = Stability of the compound in potassium phosphate buffer at pH 7 assessed as hydrolysis by measuring DiHPe level in presence of alpha-amylase preparation and cyclohexadiene
[6] = Stability of the compound in potassium phosphate buffer at pH 7 assessed as hydrolysis by measuring Phe level in presence of alpha-amylase preparation and cyclohexadiene
[7] = Stability of the compound in 0.2 M potassium phosphate buffer at pH 7.7 assessed as hydrolysis by measuring Leu/Lys level in presence of alpha-amylase preparation; type: ADME
[8] = Stability of the compound in 0.2 M potassium phosphate buffer at pH 7.7 assessed as hydrolysis by measuring Gly level in presence of alpha-amylase preparation; type: ADME
[9] = Stability of the compound in 0.2 M potassium phosphate buffer at pH 7.7 assessed as hydrolysis by measuring Ile/Phe + DiHPe level in presence of alpha-amylase preparation; type: ADME
[10] = Stability of the compound in 0.2 M potassium phosphate buffer at pH 7.7 assessed as hydrolysis by measuring Tyr level in presence of alpha-amylase preparation; type: ADME
[11] = Stability of the compound in 0.2 M potassium phosphate buffer at pH 7.7 assessed as hydrolysis by measuring Ile/Phe + DiHPe level in presence of pronase; type: ADME
In short: (§1)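 Pronase digest in 0.2 M potassium phosphate buffer, pH 7.7, substrate:enzyme 5:1. Half the enzyme added at start and half after 18 h at 37 °C, then incubated 4 h more. Released amino acids quantified by amino acid analysis.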

[12] = Stability of the compound in 0.2 M potassium phosphate buffer at pH 7.7 assessed as hydrolysis by measuring Tyr level in presence of pronase; type: ADME
In short: as §1

[13] = Stability of the compound in 0.2 M potassium phosphate buffer at pH 7.7 assessed as hydrolysis by measuring Gly level in presence of pronase; type: ADME
In short: as §1

[14] = Stability of the compound in 0.2 M potassium phosphate buffer at pH 7.7 assessed as hydrolysis by measuring Asn/Gln level in presence of pronase; type: ADME
In short: as §1

[15] = Stability of the compound in 0.2 M potassium phosphate buffer at pH 7.7 assessed as hydrolysis by measuring Leu/Lys level in presence of pronase; type: ADME
In short: as §1

[16] = Stability of the compound in 0.2 M potassium phosphate buffer at pH 7.7 assessed as hydrolysis by measuring Asn/Gln level in presence of alpha-amylase preparation; type: ADME

Work on `NCCCC[C@H](NC(=O)[C@@H]1CCCN1C(=O)[C@@H]1CSSC[C@H](N)C(=O)N[C@@H](Cc2ccc(O)cc2)C(=O)N[C@@H](Cc2cccs2)C(=O)N[C@@H](CCC(N)=O)C(=O)N[C@@H](CC(N)=O)C(=O)N1)C(=O)NCC(N)=O` (H-CY[2Thi]QNCPKG-NH2; disulfide 1-6) yielded an Activity [1] of 19 U/mg, an Activity (Rattus norvegicus [2]) of 332 U/mg and an Activity (Rattus norvegicus [3]) of 243 U/mg. The Activity (Gallus gallus) was 87 U/mg.

With `NCCCC[C@H](NC(=O)[C@@H]1CCCN1C(=O)[C@@H]1CSSC[C@H](N)C(=O)N[C@@H](Cc2ccc(O)cc2)C(=O)N[C@@H](CC2=CCC=CC2)C(=O)N[C@@H](CCC(N)=O)C(=O)N[C@@H](CC(N)=O)C(=O)N1)C(=O)NCC(N)=O` (H-CY[X1]QNCPKG-NH2; disulfide 1-6) the Activity [1] was 6 U/mg, the Drug degradation [4] was 89 mol% and the Activity (Rattus norvegicus [2]) was 125 U/mg. For the same compound, the Activity (Rattus norvegicus [3]) was 129 U/mg, the Drug degradation [5] was 66 mol% and the Drug degradation [6] was 8.7 mol%.

`CC[C@H](C)[C@@H]1NC(=O)[C@H](Cc2ccc(O)cc2)NC(=O)[C@@H](N)CSSC[C@@H](C(=O)N2CCC[C@H]2C(=O)N[C@@H](CCCNC(=N)N)C(=O)NCC(N)=O)NC(=O)[C@H](CC(N)=O)NC(=O)[C@H](CCC(N)=O)NC1=O` [ARGIPRESTOCIN] (H-CYIQNCPRG-NH2; disulfide 1-6) gave an Activity [1] of 114 U/mg, an Activity (Rattus norvegicus [2]) of 245 U/mg and an Activity (Rattus norvegicus [3]) of 243 U/mg. The Activity (Gallus gallus) was 286 U/mg.

`NCCCC[C@H](NC(=O)[C@@H]1CCCN1C(=O)[C@@H]1CSSC[C@H](N)C(=O)N[C@@H](Cc2ccc(O)cc2)C(=O)N[C@@H](Cc2ccccc2)C(=O)N[C@@H](CCC(N)=O)C(=O)N[C@@H](CC(N)=O)C(=O)N1)C(=O)NCC(N)=O` [LYPRESSIN] gave an Activity [1] of 5 U/mg, a Drug degradation [7] of 101 mol% and an Activity (Rattus norvegicus [2]) of 212 U/mg. It also gave a Drug degradation [8] of 73 mol%, an Activity (Rattus norvegicus [3]) of 258 U/mg and an Activity (Gallus gallus) of 40 U/mg. The Drug degradation [9] was 113 mol% and the Drug degradation [10] was 100 mol%.

`CC[C@H](C)[C@@H]1NC(=O)[C@H](Cc2ccc(O)cc2)NC(=O)[C@@H](N)CSSC[C@@H](C(=O)N2CCC[C@H]2C(=O)N[C@@H](CC(C)C)C(=O)NCC(N)=O)NC(=O)[C@H](CC(N)=O)NC(=O)[C@H](CCC(N)=O)NC1=O` [OXYTOCIN] showed a Drug degradation [11] of 54 mol%, a Drug degradation [7] of 77 mol% and a Drug degradation [12] of 70 mol%. It also gave a Drug degradation [13] of 36 mol%, a Drug degradation [8] of 63 mol% and a Drug degradation [9] of 72 mol%. It also gave a Drug degradation [14] of 76 mol%, a Drug degradation [15] of 60 mol% and a Drug degradation [16] of 110 mol%. For the same compound, the Drug degradation [10] was 63 mol%.

With `N=C(N)NCCC[C@H](NC(=O)[C@@H]1CCCN1C(=O)[C@@H]1CSSC[C@H](N)C(=O)N[C@@H](Cc2ccc(O)cc2)C(=O)N[C@@H](Cc2ccccc2)C(=O)N[C@@H](CCC(N)=O)C(=O)N[C@@H](CC(N)=O)C(=O)N1)C(=O)NCC(N)=O` [VASOPRESSIN] the Activity [1] was 16 U/mg, the Activity (Rattus norvegicus [2]) was 429 U/mg and the Activity (Rattus norvegicus [3]) was 380 U/mg. For the same compound, the Activity (Gallus gallus) was 57 U/mg.
